Test results taken from the array DNA melting data of Ke et al. (doi:10.1101/2024.01.08.574731).

What was measured:
[1] = melting temperature; fluorescence melt of hairpins on a sequencing array, two-state fit, raised by 9.35 °C to match UV melts; conditions: sodium 0.088 M
How it was run: (§1)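 Melting temperature and folding enthalpy were obtained by bootstrapped two-state fitting. Fits used Cy3 fluorescence of library hairpins with annealed Cy3 and quencher oligos on a sequenced MiSeq flow cell, imaged in 50 mM Na-HEPES pH 8.0, 25 mM NaCl in 2.5 °C steps up to 60 °C and normalised to pre-quench Cy3 and control constructs. Four replicates were combined by inverse-variance weighting, and fitted temperatures were raised by 9.35 °C to match UV melts.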

[2] = folding enthalpy; higher = less favourable; fluorescence melt of hairpins on a sequencing array, two-state fit; conditions: sodium 0.088 M
How it was run: as §1

Row | Sequence | Tm [1] | folding enthalpy [2]
1 | GATCAACGAAAGTTTATC (((.(((....))).))) | 32.5 °C | -28 kcal/mol
2 | GGGGGTGGAAACGTCCCC ((((..(....)..)))) | 48.7 °C | -26.2 kcal/mol
3 | GGAAGCGAAAGCTGCTCC ((((((....)))..))) | 37.9 °C | -11.8 kcal/mol
4 | GTGGCTGGAAACAACCAC ((((.((....)).)))) | 45.8 °C | -34.4 kcal/mol
5 | GATCGATTTTCGATC ((((((...)))))) | 54.4 °C | -35.2 kcal/mol
6 | GTTTAAGGAAACCTAAAC (((((.(....).))))) | 24.8 °C | -9.26 kcal/mol
7 | GATCCACGTCTGGATC ((((((....)))))) | 49.5 °C | -38.3 kcal/mol
8 | GTCACTGCGAAAGCAGAC (((..(((....)))))) | 28.5 °C | -7.51 kcal/mol
9 | GTCAATGGAAACGTTGAC (((((.(....).))))) | 48.1 °C | -31.2 kcal/mol
10 | GGCGGCGGAAACACCGCC (((((.(....).))))) | 65.2 °C | -21.9 kcal/mol
11 | GGAATAGGAAACTATTCC (((((((....))))))) | 52.7 °C | -41.4 kcal/mol
12 | GGAGGTCCGAAAGGATCC (((..(((....)))))) | 38.3 °C | -12 kcal/mol
13 | GGCCGTGGAAACATGGCC ((((.((....)).)))) | 61.8 °C | -44.6 kcal/mol
14 | GAAGAAGCGAAAGCTTTC (((..(((....)))))) | 30.1 °C | -9.3 kcal/mol
15 | GATCTCTTTGAGATC ((((((...)))))) | 55.8 °C | -32.1 kcal/mol
16 | GAGATTCCGAAAGGACTC (((..(((....)))))) | 30.5 °C | -12.2 kcal/mol
17 | TTCTCGAAAGAGAA (((((....))))) | 49.1 °C | -15.2 kcal/mol
18 | GCATGGCGAAAGCAATGC ((((.((....)).)))) | 64.8 °C | -30.6 kcal/mol
19 | GATCGGTTTTCCGATC ((((((....)))))) | 60.1 °C | -45.1 kcal/mol
20 | GATCTGTGCGCAGATC ((((((....)))))) | 57 °C | -47.1 kcal/mol
21 | GGCTTCGAAAGAAATGCC ((((((....)))..))) | 38.5 °C | -25.3 kcal/mol
22 | GATCCAAAGTTGGATC ((((((....)))))) | 49.8 °C | -35.2 kcal/mol
23 | GCCCTCCGAAAGGACGGC (((.(((....))).))) | 50.4 °C | -40.7 kcal/mol

Row | Sequence | Tm [1] | folding enthalpy [2]
24 | ATGTGGAAACACAT (((((....))))) | 46.1 °C | -20.3 kcal/mol
25 | GATCGAGTGCTCGATC ((((((....)))))) | 53.8 °C | -58.9 kcal/mol
26 | GATTCGGGAAACTGGATC (((.(.(....).).))) | 30.8 °C | -24.2 kcal/mol
27 | GGCTTTGGAAACAGAGTC (.((.((....)).)).) | 29.3 °C | -10.1 kcal/mol
28 | GGCTACGCGAAAGCGGCC (((..(((....)))))) | 56.9 °C | -17.2 kcal/mol
29 | GAAGATGGAAACATTTTC (((.(((....))).))) | 30.4 °C | -21.9 kcal/mol
30 | GCTCCCGAAAGGGAGAGC ((((((....)))..))) | 65.8 °C | -11.8 kcal/mol
31 | GGATCCTCGAAAGAGTCC (((..(((....)))))) | 23.6 °C | -12.3 kcal/mol
32 | GCAAATGGAAACGTTTGC (((((.(....).))))) | 49.6 °C | -38.1 kcal/mol
33 | GGTTACGCGAAAGCGACC (((..(((....)))))) | 37.2 °C | -12.4 kcal/mol
34 | GCCAGTCGAAAGACCGGC (((.(((....))).))) | 55.3 °C | -36.4 kcal/mol
35 | GGGTACCGAAAGGTGCCC (((.(((....))).))) | 68.7 °C | -29.2 kcal/mol
36 | GGCCCCTCGAAAGAGGCC (((..(((....)))))) | 43.8 °C | -15.6 kcal/mol
37 | CTGAGGAAACTCAG (((((....))))) | 47.1 °C | -20.1 kcal/mol
38 | GATCGCGGAAACGTGATC ((((.((....)).)))) | 57.5 °C | -38.6 kcal/mol
39 | GGTTCCGCGAAAGCGACC (((..(((....)))))) | 28.4 °C | -8.82 kcal/mol
40 | GAGCAAGGAAACTTGCCC (.(((((....))))).) | 41 °C | -11 kcal/mol
41 | GTCCTCGAAAGAGATGAC ((((((....)))..))) | 33.4 °C | -16.2 kcal/mol
42 | GATCACCCTAGTGATC ((((((....)))))) | 58.9 °C | -38.9 kcal/mol
43 | GAGGCCGAAAGGCGGCTC ((((((....)))..))) | 55.9 °C | -12.8 kcal/mol
44 | GATCTTATACAAGATC ((((((....)))))) | 42.6 °C | -33.8 kcal/mol
45 | GCTGTGCGAAAGCAGAGC (((.(((....))).))) | 57.8 °C | -56 kcal/mol
46 | GTAATGCGAAAGCACTAC (((.(((....))).))) | 39.4 °C | -19.9 kcal/mol

Row | Sequence | Tm [1] | folding enthalpy [2]
47 | GATCGGGATACCGATC ((((((....)))))) | 65.7 °C | -45.8 kcal/mol
48 | GTGAGTCGAAAGACCCAC (((.(((....))).))) | 49.3 °C | -29.4 kcal/mol
49 | GAGAGAGAAATCTCTC ((((((....)))))) | 45.8 °C | -27.6 kcal/mol
50 | GCCATCGGAAACGGTGGC ((((.((....)).)))) | 59.3 °C | -46.7 kcal/mol
51 | GCAGCGCGAAAGCCCGGC ((.(.((....)).).)) | 39.3 °C | -17.6 kcal/mol
52 | GACTTCGGAAACGAGGTC (((.(((....))).))) | 49.9 °C | -35.9 kcal/mol
53 | GCTCCCGAAAGGGCAAGC ((((((....)))..))) | 42.2 °C | -15.9 kcal/mol
54 | GCAGAACGAAAGTTATGC (((.(((....))).))) | 55.4 °C | -39.3 kcal/mol
55 | GATCAAGGAAACCTGATC (((((.(....).))))) | 35.6 °C | -29.1 kcal/mol
56 | GCGTCGCGAAAGCGGAGC ((..(((....)))..)) | 67.5 °C | -27.6 kcal/mol
57 | GATCTAAGAGTAGATC ((((((....)))))) | 37.1 °C | -14.9 kcal/mol
58 | GCGTAGGGAAACCTATGC ((.((((....)))).)) | 50.3 °C | -34.1 kcal/mol
59 | GGTCATGGAAACACGACC ((((.((....)).)))) | 43 °C | -37.1 kcal/mol
60 | GGGGTCCGAAAGGATCCC (((.(((....))).))) | 67.9 °C | -36 kcal/mol
61 | GATCTTTTGGAAGATC ((((((....)))))) | 44.3 °C | -34.1 kcal/mol
62 | GTCCTCTCGAAAGAGGAC (((..(((....)))))) | 58.5 °C | -36.2 kcal/mol
63 | GTCTACGGAAACGTAGGC (.(((((....))))).) | 51.2 °C | -29.2 kcal/mol
64 | GTTCTCTCGAAAGAGAAC (((..(((....)))))) | 51.1 °C | -34.5 kcal/mol
65 | GGGCCAGGAAACTGACCC (((.(((....))).))) | 50.4 °C | -40 kcal/mol
66 | GTCAGGGGAAACCTTGGC (.((.((....)).)).) | 32.7 °C | -17.3 kcal/mol
67 | GCGATCTGTCGC ((((....)))) | 51.6 °C | -33.5 kcal/mol
68 | GAATCTGGAAACGGATTC (((((.(....).))))) | 44.8 °C | -35.1 kcal/mol
69 | GCACGGCGAAAGCCAAGC ((..(((....)))..)) | 46.6 °C | -15.4 kcal/mol
